Results as given in the array DNA melting data of Ke et al. (doi:10.1101/2024.01.08.574731).

Key:
[1] = folding enthalpy; higher = less favourable; fluorescence melt of hairpins on a sequencing array, two-state fit; conditions: sodium 0.088 M
Summary of the method: (§1)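 Hairpins were imaged by Cy3 fluorescence on a sequenced MiSeq flow cell with annealed Cy3 and quencher oligos, in 50 mM Na-HEPES pH 8.0, 25 mM NaCl, in 2.5 °C steps up to 60 °C. Bootstrapped two-state fits of normalised signals gave melting temperature and folding enthalpy. Four replicates were combined by inverse variance, and fitted temperatures were raised by 9.35 °C to match UV melts.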

[2] = melting temperature; fluorescence melt of hairpins on a sequencing array, two-state fit, raised by 9.35 °C to match UV melts; conditions: sodium 0.088 M
Summary of the method: as §1

Q: For GGCCGCGAAAGCGGTGCC ((((((....)))..))), which folding enthalpy [1] is on record?
A: -10 kcal/mol

Q: What about the Tm [2] of the same sequence?
A: 55.7 °C

Q: Which folding enthalpy [1] does the source give for GATCAGAGAACTGATC ((((((....)))))) here?
A: -30.5 kcal/mol

Q: What about the Tm [2] of the same sequence?
A: 44.5 °C

Q: For GCTGCGGGAAACCGCAAC (.(((((....))))).), which folding enthalpy [1] is on record?
A: -11.4 kcal/mol

Q: And the Tm [2]?
A: 45.9 °C

Q: For GGGAAGGGAAACCTCCCC (((.(((....))).))), which folding enthalpy [1] is on record?
A: -21.6 kcal/mol

Q: And the Tm [2]?
A: 45.2 °C

Q: Which results are given for GGACGCGAAAGCGATTCC ((((((....)))..)))?
A: folding enthalpy [1]: -11 kcal/mol; Tm [2]: 36.5 °C

Q: Which folding enthalpy [1] does the source give for GTTCGCGAAAGCGATAAC ((((((....)))..))) here?
A: -8.04 kcal/mol

Q: And the Tm [2]?
A: 32.7 °C

Q: What does the source list for GAAAACGAAAGTTGCTTC ((((((....)))..)))?
A: folding enthalpy [1]: -19.8 kcal/mol; Tm [2]: 33.1 °C

Q: Which folding enthalpy [1] does the source give for GATATAGGAAACTATATC (((((((....))))))) here?
A: -33.4 kcal/mol

Q: What about the Tm [2] of the same sequence?
A: 45.5 °C

Q: Which results are given for GATCGAGTTCTCGATC ((((((....))))))?
A: folding enthalpy [1]: -39.6 kcal/mol; Tm [2]: 55.9 °C

Q: Which folding enthalpy [1] does the source give for GGGTCCGCGAAAGCGCCC (((..(((....)))))) here?
A: -14.9 kcal/mol

Q: What about the Tm [2] of the same sequence?
A: 40 °C

Q: For GCAGTGCGAAAGCACCGC ((.((((....)))).)), which folding enthalpy [1] is on record?
A: -17.4 kcal/mol

Q: What about the Tm [2] of the same sequence?
A: 62 °C

Q: For GGAGCTGCGAAAGCATCC (((..(((....)))))), which folding enthalpy [1] is on record?
A: -9.48 kcal/mol

Q: And the Tm [2]?
A: 32.4 °C

Q: For GTGCTTGCGAAAGCACAC (((..(((....)))))), which folding enthalpy [1] is on record?
A: -13.1 kcal/mol

Q: And the Tm [2]?
A: 61.4 °C

Q: Which results are given for GCAGGTCGAAAGACGTGC (((.(((....))).)))?
A: folding enthalpy [1]: -42.9 kcal/mol; Tm [2]: 62.8 °C

Q: For GCACAGCGAAAGCTTGC (((.(((....)))))), which folding enthalpy [1] is on record?
A: -20.1 kcal/mol

Q: And the Tm [2]?
A: 51.5 °C

Q: With GGCTTTCGAAAGAATGCC (((.(((....))).))) as the sequence, how does the folding enthalpy [1] read?
A: -41 kcal/mol

Q: And the Tm [2]?
A: 54.8 °C

Q: For GCTACGCGAAAGCGGCGC ((..(((....)))..)), which folding enthalpy [1] is on record?
A: -19.6 kcal/mol

Q: What about the Tm [2] of the same sequence?
A: 60.5 °C

Q: For GATGCTGGAAACAACATC ((((.((....)).)))), which folding enthalpy [1] is on record?
A: -31.4 kcal/mol

Q: What about the Tm [2] of the same sequence?
A: 36.2 °C

Q: With GCGTTAGGAAACTGACGC ((((.((....)).)))) as the sequence, how does the folding enthalpy [1] read?
A: -42.5 kcal/mol

Q: What about the Tm [2] of the same sequence?
A: 53.6 °C

Q: Which folding enthalpy [1] does the source give for GCTTCACGAAAGTGCAGC (((.(((....))).))) here?
A: -27.7 kcal/mol

Q: And the Tm [2]?
A: 51.6 °C

Q: For GCATTGGGAAACCGATGC ((((.((....)).)))), which folding enthalpy [1] is on record?
A: -50.4 kcal/mol

Q: And the Tm [2]?
A: 53.3 °C

Q: Which folding enthalpy [1] does the source give for GTGAGTGGAAACACTTGC (..((((....))))..) here?
A: -23.9 kcal/mol

Q: What about the Tm [2] of the same sequence?
A: 36.4 °C

Q: Which folding enthalpy [1] does the source give for GTAGTCGGAAACGACTGC (.(((((....))))).) here?
A: -29 kcal/mol

Q: And the Tm [2]?
A: 53.7 °C

Q: Which folding enthalpy [1] does the source give for GCAGACGAAAGTCTATGC ((((((....)))..))) here?
A: -14.9 kcal/mol

Q: And the Tm [2]?
A: 45.8 °C

Q: Which folding enthalpy [1] does the source give for GATCCAGGAGTGGATC ((((((....)))))) here?
A: -36.7 kcal/mol

Q: What about the Tm [2] of the same sequence?
A: 52.5 °C

Q: Which folding enthalpy [1] does the source give for GAGGGCGGAAACGCCCCC (.(((((....))))).) here?
A: -5.82 kcal/mol

Q: What about the Tm [2] of the same sequence?
A: 45.8 °C

Q: What does the source list for GCTAAGCGAAAGCACAGC (((..((....))..)))?
A: folding enthalpy [1]: -21.7 kcal/mol; Tm [2]: 42.7 °C

Q: Which folding enthalpy [1] does the source give for GCGGTGACCGC ((((...)))) here?
A: -23.6 kcal/mol

Q: What about the Tm [2] of the same sequence?
A: 56.6 °C

Q: For GATCGGCGACCGATC ((((((...)))))), which folding enthalpy [1] is on record?
A: -34.2 kcal/mol

Q: What about the Tm [2] of the same sequence?
A: 56.4 °C

Q: Which folding enthalpy [1] does the source give for GTTCGCCGAAAGGCAAAC (((.(((....))).))) here?
A: -18.1 kcal/mol

Q: What about the Tm [2] of the same sequence?
A: 46.9 °C

Q: What does the source list for GTCGTCGGAAACGACAAC ((.((((....)))).))?
A: folding enthalpy [1]: -13 kcal/mol; Tm [2]: 47.4 °C

Q: Which results are given for GCTTCACGAAAGTGTAGC (((.(((....))).)))?
A: folding enthalpy [1]: -30.2 kcal/mol; Tm [2]: 53.8 °C

Q: For GCAAAGCGAAAGCCTGGC ((.(.((....)).).)), which folding enthalpy [1] is on record?
A: -8.7 kcal/mol

Q: What about the Tm [2] of the same sequence?
A: 35 °C

Q: What does the source list for GAAGCCGAAAGGCGTTTC ((((((....)))..)))?
A: folding enthalpy [1]: -8.82 kcal/mol; Tm [2]: 44.7 °C

Q: What does the source list for GAGTCAGCGAAAGCTCTC (((..(((....))))))?
A: folding enthalpy [1]: -11.8 kcal/mol; Tm [2]: 30.1 °C

Q: Which folding enthalpy [1] does the source give for GCTTCGACGAAAGTCAGC (((..(((....)))))) here?
A: -13.1 kcal/mol

Q: What about the Tm [2] of the same sequence?
A: 33.5 °C

Q: What does the source list for GCTAAGCGAAAGCTAAGC (((.(((....))).)))?
A: folding enthalpy [1]: -41.1 kcal/mol; Tm [2]: 51.5 °C

Q: For GCTCTGCGAAAGCGGGGC ((.(.((....)).).)), which folding enthalpy [1] is on record?
A: -27.6 kcal/mol

Q: What about the Tm [2] of the same sequence?
A: 63.4 °C

Q: For GCGAGCGCGAAAGCGCGC (((..(((....)))))), which folding enthalpy [1] is on record?
A: -7.4 kcal/mol

Q: What about the Tm [2] of the same sequence?
A: 59.9 °C

Q: For GCTAACGCGAAAGCGAGC (((..(((....)))))), which folding enthalpy [1] is on record?
A: -15.2 kcal/mol

Q: What about the Tm [2] of the same sequence?
A: 45.2 °C

Q: What does the source list for GGAAACGAAAGTTGCTCC ((((((....)))..)))?
A: folding enthalpy [1]: -12.8 kcal/mol; Tm [2]: 27.1 °C

Q: Which folding enthalpy [1] does the source give for GCGCTGCGAAAGCACGGC ((..(((....)))..)) here?
A: -15.1 kcal/mol

Q: And the Tm [2]?
A: 51.5 °C

Q: Which folding enthalpy [1] does the source give for GTGGGGGGAAACCTCCGC (.((.((....)).)).) here?
A: -25.4 kcal/mol

Q: What about the Tm [2] of the same sequence?
A: 45.4 °C

Q: For GCATGCGAAAGCAGATGC ((((((....)))..))), which folding enthalpy [1] is on record?
A: -24.6 kcal/mol

Q: What about the Tm [2] of the same sequence?
A: 51.4 °C

Q: With GCGGTCGTCCGC ((((....)))) as the sequence, how does the folding enthalpy [1] read?
A: -31.1 kcal/mol

Q: What about the Tm [2] of the same sequence?
A: 56.9 °C

Q: Which folding enthalpy [1] does the source give for GGCCACGAAAGTGCGGCC ((((((....)))..))) here?
A: -39.6 kcal/mol

Q: And the Tm [2]?
A: 55.6 °C
